From PubChem BioAssay
The list is not random: actives were taken first. Their share in the collection is about 4.3%.
FLuc act counter: affects firefly luciferase, flagging false hits in luciferase stimulation screens | P08659 | ATPlite luciferase biochemical, luminescence, 10 min; 0 = ATP-free wells, 1 = DMSO control | 200,000 tested, under 10 active | activation factor at 10 µM;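 active = luciferase activation factor, scaled between plate controls, of at least 2 with compound at 10 µM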
Target sequence (P08659 whole entry, looked up): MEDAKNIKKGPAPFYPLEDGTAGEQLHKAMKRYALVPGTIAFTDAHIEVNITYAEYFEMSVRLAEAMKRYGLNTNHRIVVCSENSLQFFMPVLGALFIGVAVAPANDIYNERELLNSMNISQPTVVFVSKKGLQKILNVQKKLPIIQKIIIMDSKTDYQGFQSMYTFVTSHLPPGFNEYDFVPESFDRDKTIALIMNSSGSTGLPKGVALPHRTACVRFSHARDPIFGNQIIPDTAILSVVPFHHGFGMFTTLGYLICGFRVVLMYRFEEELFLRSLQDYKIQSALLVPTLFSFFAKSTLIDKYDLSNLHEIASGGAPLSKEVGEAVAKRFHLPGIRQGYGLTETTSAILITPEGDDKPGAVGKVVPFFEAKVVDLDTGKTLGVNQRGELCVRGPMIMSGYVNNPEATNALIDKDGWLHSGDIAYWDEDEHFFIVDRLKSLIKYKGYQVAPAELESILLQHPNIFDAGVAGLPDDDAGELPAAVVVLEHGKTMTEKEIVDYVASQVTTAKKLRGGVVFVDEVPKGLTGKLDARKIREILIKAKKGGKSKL
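Assay system – cell-free luciferase reagent · Medium – PBS-based ATP solution · Dosing – test compounds dosed from 2 mM stocks in 100% DMSO · Timing – 10 min, room temperature · Technique – light output (luminescence) · Measure – luminescence gain marking luciferase activators · Controls – No-ATP low control, compound-free enzyme-plus-ATP high control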
STAT1 act: activators of IFN-gamma induced STAT1 signaling | NIH 3T3 STAT1-luciferase reporter, luminescence; 100% = IFN-gamma alone, no compound | AID 932 | actives 2.6% (n = 200,000) | activation (% of control), % at 5.5 µM;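 active = activation above the screen-wide mean activation plus 3 SD, cut at about 130% in these data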;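 note: raw ratio to IFN-gamma control signal so 100% means no change and 0% no light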
FLuc inhib CS: inhibits firefly luciferase, flagging false hits in luciferase inhibition screens; ATPLite firefly luciferase biochemical luminescence, 10 min; inhibition, % at 10 µM; actives 1.5% (n = 200,000); AID 1006;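 active = inhibition above about 50% when tested at 10 µM, limit read from the data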
APP 5'UTR act: activates APP 5'UTR luciferase reporter; SH-SY5Y APP 5'UTR luciferase reporter, luminescence; zero percent = DMSO vehicle wells; activation, % at 2 µM; actives 1% (n = 190,000); AID 1276;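 active = activation above a set limit, based on mean plus 3 SD of controls, cut at about 140% in these data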
NF-kB expr up: NF-kB expression increase, human neuronal cells; AID 1239; actives 1.6% (n = 190,000); NF-kB reporter expression; active compounds read high; fold change at 12.5 µM; in the data active = fold change above about 3.3
An asterisk follows results filed as active; · = no result shown.

SMILES | FLuc act counter | STAT1 act | FLuc inhib CS | APP 5'UTR act | NF-kB expr up
CC(C)(C)c1ccc(-c2conc2N)cc1 | 0.4 | 118 | 61* | 70 | 5*
COc1ccccc1C1CC(c2cccs2)=Nc2ccccc2S1 (stereo not drawn) | 1.1 | 112 | -5 | 146* | 1.8
Cc1ccc(NC(=O)C2C(=O)N(C)c3ccccc32)cc1 (stereo not drawn) | 0.2 | 109 | 76* | -11 | 1.2
O=C(O)c1cccc(NN=C2c3ccccc3-c3ccccc32)c1 | 1 | 105 | -2 | 24 | 1.2
COc1ccc(OCC(=O)N/N=C/C=C/c2ccccc2)cc1 | 0.2 | 96 | 81* | 0 | 1.4
CC1(C)Cc2nc3sc4c(=O)[nH]cnc4c3cc2CS1 | 0.9 | 111 | 15 | -4 | 1.5
Clc1cc(Cl)c2nc(N3CCCC3)sc2c1 | · | 126 | · | 28 | ·
COc1cccc2sc(Nc3nc(-c4ccccn4)cs3)nc12 | 0.9 | 136* | 6 | -84 | 0.86
Cc1ccc(NC(=O)COC(=O)C2CC(=O)N(Cc3ccccc3)C2)cc1F (stereo not drawn) | 1.1 | 106 | -8 | 8 | 0.99
CCOC(=O)C1CCCN(CC(=O)Nc2cccc(C(C)=O)c2)C1 (stereo not drawn) | 1 | 91 | 1 | 0 | 0.93
CN1CCN(C(=O)c2ccc3c(=O)n4c(nc3c2)CCCCC4)CC1 | 1.1 | 104 | -9 | -6 | 1.1
O=C(/C=C/c1ccco1)Nc1ccccc1C(=O)O | 0.2 | 113 | 80* | 68 | 2
O=C(/C=C/c1ccc([N+](=O)[O-])cc1)Nc1cccnc1 | 0.3 | 127 | 65* | 124 | 2.2
Cc1cc(C(=O)Nc2nc3ccc(S(C)(=O)=O)cc3s2)c(C)o1 | 0.6 | 113 | 42 | 2 | 1.9
COc1ccc(/C=N/N2CCN(c3ccccc3OC)CC2)cc1OC | 1 | 102 | 2 | 24 | 1.4
O=C(Nc1ccccc1C(=O)N/N=C/c1ccco1)c1ccc(Cl)cc1 | 0.1 | 96 | 85* | -14 | 0.92
O=C(Cn1cnc2c(oc3ccccc32)c1=O)c1ccccc1 | 0.9 | 148* | 10 | 102 | 2.7
CCCCOc1ccc(/C=C2/Sc3ccccc3C2=O)cc1 | 0.6 | 91 | 36 | 5 | 1.5
CCOC(=O)c1csc(NC(=O)c2ccc(C#N)cc2)n1 | 1 | 111 | -4 | -11 | 1.3
COc1cc(/C=N/O)ccc1OCc1ccc(C(=O)O)cc1 | 0.1 | 13 | 88* | -82 | 3.4*
CN(C)c1ccc(C2CC(c3cccc(NS(C)(=O)=O)c3)=NN2C(=O)c2ccccc2)cc1 (stereo not drawn) | 1 | 91 | 4 | 5 | 0.88
Cc1ccc2nc(-c3ccc(SCC(=O)Nc4nnc(C)s4)nc3)[nH]c2c1 | 0.4 | 124 | 56* | 93 | 2.3
Cc1[nH]n(C(N)=S)c(=O)c1N=Nc1cc(-c2ccc(Br)cc2)[nH]n1 | 0.4 | 106 | 56* | 3 | 1.1
CS(=O)(=O)c1ccc2nc(NC(=O)c3cccs3)sc2c1 | 0.1 | 88 | 91* | 117 | 2.7
CC(C)(C)NC(=O)c1ccc2nccnc2c1 | 1.1 | 107 | -6 | 7 | 1.1
SMILES | FLuc act counter | STAT1 act | FLuc inhib CS | APP 5'UTR act | NF-kB expr up
Cc1ccc(NC(=O)c2ccc3snnc3c2)cc1 | 0.7 | 147* | 25 | 78 | 3.1
CCOC(=O)CCCSc1nc(-c2ccc3c(c2)OCO3)cc(C(F)(F)F)c1C#N | 1.1 | 101 | -6 | 19 | 1.2
CCCSc1ccc2nc(-c3ccccc3)cn2c1 | 0 | 31 | 95* | 98 | 1.2
O=C(c1ccc(F)cc1)n1c(NCc2ccccc2)n[nH]c1=S | 1 | 112 | -2 | 14 | 1.1
O=C1c2ccccc2-c2nnc(-c3ccccc3)cc21 | 0.2 | 71 | 81* | 24 | 3.3*
Cc1cc(-c2ccccc2)n2ncc(-c3ccccc3)c2n1 | 0.1 | 143* | 85* | 166* | 1.4
Oc1ccc(C=Nc2ccccc2-c2nc3ccccc3[nH]2)cc1 | 0.9 | 120 | 12 | 30 | 2
Cc1cccc(-c2cc3c(nn2)-c2ccccc2C3=O)c1 | 0.4 | 99 | 62* | · | 6.9*
O=c1c2ccccc2nnn1CSc1nc2ccccc2[nH]1 | 1 | 135* | 2 | 66 | 2.2
COc1ccc(NC(=O)c2ccc3nccnc3c2)cc1 | 0.6 | 131* | 36 | 82 | 3.1
O=C(CSc1nc(Nc2ccccc2)nc(N2CCOCC2)n1)Nc1ccccc1Cl | 1 | 98 | -4 | -12 | 6.7*
CCOc1ccc(NC(=O)Nc2ccccc2C(N)=O)cc1 | 0.1 | 119 | 93* | 19 | 1.2
COc1ccc(C2=NN(C(=O)CN3CCCCC3)C(c3ccc(C)cc3)C2)cc1 (stereo not drawn) | 1 | 100 | -4 | 9 | 0.85
O=C(N/N=C/c1ccncc1)c1ccc2c(c1)OCO2 | 0.6 | 107 | 36 | 1 | 1.3
COCCCn1c(C)nnc1-c1cnn(-c2ccccc2)c1N | 1.1 | 93 | -7 | -16 | 0.93
COC(=O)CSc1nc2[nH]ncc2c(=O)[nH]1 | 1.1 | 100 | -8 | 26 | 1.1
Cc1ccc(C(=O)CSc2nnnn2C(C)C)c(C)c1 | 0.5 | 72 | 54* | 155* | 3
Cc1cc(C)nc(NC2=NCCN2C(=S)Nc2c(C)cccc2C)n1 | 1 | 91 | -4 | 15 | 0.91
COc1ccc(/C=C/C(=O)c2ccc(OC)cc2OC)cc1 | 0.9 | 100 | 7 | 5 | 1.9
CC(Cl)c1cc(-c2ncc(C(F)(F)F)cc2Cl)no1 (stereo not drawn) | 1 | 111 | 3 | 15 | 1.3
COc1ccc(/C=C/C(=O)N2CCN(S(=O)(=O)c3ccccc3)CC2)cc1OC | 1.1 | 138* | -6 | 7 | 0.89
CN(C)S(=O)(=O)c1cccc(NC(=O)c2cc3ccccc3o2)c1 | 0.7 | 105 | 27 | 39 | 1.2
CCOc1ccc(NC(=S)NC(=O)c2c(Br)cnn2C)c([N+](=O)[O-])c1 | 0.4 | 95 | 64* | 18 | 1.9
CC1CC1C(=O)OCC(=O)Nc1ccc(N=Nc2ccccc2)cc1 (stereo not drawn) | 1.1 | 148* | -6 | 143* | 5.9*
CC1=Nc2cc(C(=O)NCc3ccco3)ccc2Sc2ccc(C)cc21 | 1.1 | 95 | -7 | -96 | 3.5*
SMILES | FLuc act counter | STAT1 act | FLuc inhib CS | APP 5'UTR act | NF-kB expr up
CC(C)c1ccc(OCC(=O)N(Cc2ccccc2)c2ccccn2)cc1 | 1.1 | 96 | -5 | -1 | 0.57
O=c1c2ccccc2cnn1CCOc1ccccc1 | 0.2 | 60 | 83* | 99 | 1.4
CC(C)COc1ccc(-c2nnc(-c3ccco3)o2)cc1 | 0.4 | 116 | 60* | 187* | 4.3*
Cc1ccc(-n2c(C)cc(C(=O)COC(=O)C3=NNC(=O)CC3)c2C)cc1 | 0.9 | 122 | 8 | -6 | 1
CCOC(=O)c1cnc(SCC(C)C)nc1N | 0.9 | 137* | 14 | 146* | 4.7*
S=C(N/N=C/c1ccc(Cl)cc1)N1CCOCC1 | 1 | 132* | 5 | 27 | 1.5
CC(=O)Oc1ccccc1N(C(C)=O)S(=O)(=O)c1cccc([N+](=O)[O-])c1 | 1.1 | 97 | -5 | -8 | 1.1
